S1P3 antag: antagonists of human S1P3 receptor; Q99500; CHO S1P3 NFAT-BLA reporter, FRET fluorescence, antagonist mode; inhibition, % at 4.98 µM; 170,000 tested, 0.27% active; AID 485;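 active = inhibition above the plate cutoff, the mean inhibition of test wells on that plate plus 3 SD, cut at about 28% in these data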;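 also: cells challenged with S1P at its EC80 of 0.8 µM; blue over green emission ratio from cleaved BLA substrate after 4 h stimulation; 0% = S1P-stimulated wells and 100% = unstimulated DMSO-only wells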
Target sequence (Q99500 whole entry, looked up): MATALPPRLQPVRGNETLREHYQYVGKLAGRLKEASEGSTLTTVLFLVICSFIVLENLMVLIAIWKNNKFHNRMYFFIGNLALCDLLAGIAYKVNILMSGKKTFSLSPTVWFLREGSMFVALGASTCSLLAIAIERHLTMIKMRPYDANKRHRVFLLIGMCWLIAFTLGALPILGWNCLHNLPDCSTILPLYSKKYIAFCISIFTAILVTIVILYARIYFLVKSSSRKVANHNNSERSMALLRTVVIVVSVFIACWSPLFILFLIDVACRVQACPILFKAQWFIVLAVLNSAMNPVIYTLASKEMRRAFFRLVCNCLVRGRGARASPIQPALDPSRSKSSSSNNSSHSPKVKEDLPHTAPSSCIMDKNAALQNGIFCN
S1P4 antagonist: human S1P4 receptor antagonism; O95977; 220,000 tested, 0.26% active; S1P4-expressing cells, antagonist mode, reporter read-out; inhibition, % at 4.98 µM; in the data active = inhibition above about 29%;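 also: 0% = wells stimulated with agonist and 100% = vehicle wells without agonist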
MDM2 E3 inh: Mdm2 E3 ligase (human) inhibition; cell-based MDM2 ubiquitination luciferase reporter, 2 h; 0 = plate control, 100 = twice control, blank-subtracted; signal enhancement, % at 5 µM; 210,000 tested, 0.11% active;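 active = signal enhancement of 30% or more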;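 also: luminescence tracks abundance of the self-degrading MDM2-luciferase fusion protein; higher signal means inhibition of MDM2 E3 ligase activity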
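Assay system: stable mammalian line carrying autodegrading MDM2–luciferase fusion reporter; amount: 2000 cells seeded into each well; buffer or medium: DMEM; benchmarks: plate control and blank wells; signal: luciferase luminescence; timing: 2 h compound exposure at 37 °C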
L major viab: inhibitors of Leishmania major promastigote growth; inhibition, % at 10 µM; AID 1063; Leishmania major promastigotes, resazurin fluorescence viability; 200,000 tested, 9% active; in the data active = inhibition above about 50%;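 also: promastigotes grown with compound for 44 hours at 28 °C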
S1P4 agonist: agonists of human S1P4 receptor; O95977; S1P4-expressing cell line, agonist reporter assay; activation, % at 4.98 µM; 220,000 tested, 0.35% active; AID 1509; in the data active = activation above about 11%;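 also: 0% = DMSO vehicle and 100% = reference agonist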
An asterisk follows results filed as active. Many of the other results were omitted from the sample, so hits are more common in it than they were.

What do the screens show for `O=C1/C(=N/n2cnnc2)c2ccccc2N1Cc1ccccc1`?
S1P3 antag: -24; S1P4 antagonist: -2; MDM2 E3 inh: -13; L major viab: 85*; S1P4 agonist: 1

Results for N#CCCn1nc(-c2ccc(Br)cc2)cc1Nc1ccccc1NC(=O)C(F)(F)F ?
S1P3 antag: 3; S1P4 antagonist: -164; MDM2 E3 inh: -15; L major viab: 69*; S1P4 agonist: -1

What do the screens show for `CCOC(=O)C1(CCCc2ccccc2)CCN(C(=O)c2cnn(CC)c2)CC1`?
S1P3 antag: -9; S1P4 antagonist: 1; MDM2 E3 inh: 2; L major viab: 30; S1P4 agonist: 0

Results for Cc1cc(=O)[nH]c(N=N/C(=N/Nc2ccc(O)cc2)c2ccccc2)n1 ?
S1P4 antagonist: 0; MDM2 E3 inh: -15; L major viab: 94*; S1P4 agonist: 2

Results for Cc1ccc(C(C(=O)NC(C)(C)C)N(Cc2ccccc2)C(=O)c2snc(C(N)=O)c2N)o1 (stereo unspecified) ?
S1P3 antag: -6; S1P4 antagonist: 0; MDM2 E3 inh: -9; L major viab: 54*; S1P4 agonist: 1

How did Brc1c(OCCOCCn2cncn2)ccc2ccccc12 do in these assays?
S1P3 antag: 21; S1P4 antagonist: -13; MDM2 E3 inh: -4; L major viab: 65*; S1P4 agonist: -1

What do the screens show for `O=C(Cc1ccc([N+](=O)[O-])cc1)NCc1ccccn1`?
S1P3 antag: -4; S1P4 antagonist: -19; MDM2 E3 inh: -18; L major viab: 0; S1P4 agonist: 3

How did CN=C(Nc1ccc(C)c(C)c1)SC1CC(=O)N(c2ccc(OC)cc2)C1=O (stereo unspecified) do in these assays?
S1P3 antag: -3; S1P4 antagonist: 7; MDM2 E3 inh: -18; L major viab: 74*; S1P4 agonist: -3

What do the screens show for `Cn1c(Br)nc2c1c(=O)n(CC(O)COc1ccccc1)c(=O)n2C` (stereo unspecified)?
S1P3 antag: 6; S1P4 antagonist: -12; MDM2 E3 inh: -9; L major viab: 5; S1P4 agonist: 0

Results for O=C(NCCNc1ccc([N+](=O)[O-])cc1)c1cccc(Br)c1 ?
S1P3 antag: 1; S1P4 antagonist: -15; MDM2 E3 inh: 4; L major viab: -5; S1P4 agonist: 1

Results for CCCn1c(=N)n(CCOCCOCCn2c(=N)n(CCC)c3ccccc32)c2ccccc21 ?
S1P4 antagonist: 5; L major viab: 88*; S1P4 agonist: 0

How did O=C1c2cccnc2C(Nc2ccccc2Br)N1Cc1ccco1 (stereo unspecified) do in these assays?
S1P3 antag: 4; S1P4 antagonist: -5; MDM2 E3 inh: -8; L major viab: 10; S1P4 agonist: 1

How did CC(=NCCc1c(C)[nH]c2ccc(C)cc12)C1=C(O)CC(c2ccccc2)CC1=O (stereo unspecified) do in these assays?
S1P3 antag: 0; S1P4 antagonist: 9; MDM2 E3 inh: 0; L major viab: 98*; S1P4 agonist: -1

Results for COc1cccc(N/C(SCc2cccc([N+](=O)[O-])c2)=C(/C#N)C(N)=O)c1 ?
S1P3 antag: -1; S1P4 antagonist: 3; MDM2 E3 inh: 0; L major viab: 94*; S1P4 agonist: -1

Results for Cc1ccc(-c2cc(C(F)F)n3ncc(C(=O)NN4CCCCC4)c3n2)cc1 ?
S1P3 antag: -9; S1P4 antagonist: -17; MDM2 E3 inh: -9; L major viab: 4; S1P4 agonist: 1

What do the screens show for `O=C(NCc1ccncc1)/C(=C/c1cccc([N+](=O)[O-])c1)NC(=O)c1ccccc1`?
S1P3 antag: -16; S1P4 antagonist: -5; MDM2 E3 inh: -12; S1P4 agonist: 1

Results for CNC(=S)Nc1cccc(S(=O)(=O)NC2=NCCC2)c1 ?
S1P3 antag: 2; S1P4 antagonist: -2; MDM2 E3 inh: -7; L major viab: -4; S1P4 agonist: 0

What do the screens show for `Cc1cc(Nc2ccccc2)n(-c2ccccc2)n1`?
S1P3 antag: 35; S1P4 antagonist: -1; MDM2 E3 inh: 3; L major viab: 7; S1P4 agonist: 0

How did Cn1c(=O)c2c(nc(N/N=C/c3ccc(OC(=O)c4ccco4)cc3)n2Cc2ccccc2Cl)n(C)c1=O do in these assays?
S1P3 antag: -2; S1P4 antagonist: -31; MDM2 E3 inh: -27; L major viab: 55*; S1P4 agonist: 3

How did O=C(NNC(=O)c1cccnc1SCc1cccc([N+](=O)[O-])c1)c1ccccn1 do in these assays?
S1P3 antag: -10; S1P4 antagonist: -18; L major viab: 98*; S1P4 agonist: -1

How did CCSC(=S)Nc1c(C)n(C)n(-c2ccccc2)c1=O do in these assays?
S1P3 antag: -18; S1P4 antagonist: 1; MDM2 E3 inh: -24; L major viab: 10; S1P4 agonist: 0

What do the screens show for `CC1CC1C(=O)Nc1ccc(-c2ccccc2)cc1` (stereo unspecified)?
S1P3 antag: 4; S1P4 antagonist: -13; MDM2 E3 inh: -5; L major viab: 51*; S1P4 agonist: -1

Results for CN(C)C(CNC(=O)c1cc(S(=O)(=O)N(C)c2ccccc2)ccc1Cl)c1cccs1 (stereo unspecified) ?
S1P3 antag: 7; S1P4 antagonist: -16; MDM2 E3 inh: -6; L major viab: 11; S1P4 agonist: 1

What do the screens show for `O=C1c2ccccc2NC(c2ccco2)N1O` (stereo unspecified)?
S1P3 antag: 5; S1P4 antagonist: -5; MDM2 E3 inh: -5; L major viab: 2; S1P4 agonist: -2

Results for COCCNC(=O)COc1ccc(Br)cc1Cl ?
S1P4 antagonist: -8; MDM2 E3 inh: -25; L major viab: 1; S1P4 agonist: 3

How did CC(C)C(C)NC(=O)COc1ccc(S(=O)(=O)N2CCOCC2)cc1[N+](=O)[O-] (stereo unspecified) do in these assays?
S1P3 antag: 8; S1P4 antagonist: 6; MDM2 E3 inh: 5; L major viab: 49; S1P4 agonist: 1

What do the screens show for `O=C(O)COc1ccc(C(=O)c2ccccc2)cc1`?
S1P3 antag: -21; S1P4 antagonist: 6; MDM2 E3 inh: -5; L major viab: -3; S1P4 agonist: 0

How did CC(=O)c1cc(C#N)c(N2CCCC2)nc1C do in these assays?
S1P3 antag: -11; S1P4 antagonist: 2; MDM2 E3 inh: -15; L major viab: 100*; S1P4 agonist: 0

Results for COc1ccc(C(C(=O)NC(C)(C)C)N(Cc2ccccc2)C(=O)CCC(=O)Nc2cc(C)on2)cc1 (stereo unspecified) ?
S1P3 antag: -14; S1P4 antagonist: 4; MDM2 E3 inh: -9; L major viab: 95*; S1P4 agonist: 0

What do the screens show for `CCNS(=O)(=O)c1ccc(NC(=O)c2ccc(Cn3cc(Br)cn3)o2)cc1`?
S1P3 antag: -7; S1P4 antagonist: -24; MDM2 E3 inh: 1; L major viab: 5; S1P4 agonist: 0

Results for COc1cccc(-n2c(CN3CCN(Cc4ccccc4)CC3)nc3ccc([N+](=O)[O-])cc3c2=O)c1 ?
S1P3 antag: 13; S1P4 antagonist: -21; MDM2 E3 inh: -5; L major viab: 76*; S1P4 agonist: 1

What do the screens show for `O=C(Nc1cccc(S(=O)(=O)N2CCCCC2)c1)c1cnccn1`?
S1P3 antag: -2; S1P4 antagonist: 12; MDM2 E3 inh: -3; L major viab: 87*; S1P4 agonist: -1
